Assay results: ChEMBL document CHEMBL5696442, “Discovery of type II inhibitors of TGFβ-activated kinase 1 (TAK1) and mitogen-activated protein kinase kinase kinase kinase 2 (MAP4K2)” (J Med Chem, 2015)

Key:
[1] = Inhibition of IL-1 induced p38 MAPK phosphorylation level in TAK1 deficient mouse MEF cells at 500 nM incubated for 1 hr followed by IL-1 stimulation by Western blot analysis relative to control; format: functional
[2] = target: Diacylglycerol kinase alpha (Homo sapiens) (UniProt P23743); test: Inhibition of DGKA ATP labeling site harbouring in human A-375 cells at 0.5 uM by KiNativ Profiling analysis relative to control; format: cell-based
Outline: (§1)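 Live A375 melanoma cells were treated with compound at 0.5 or 5 μM, then lysed. Lysates were labeled with a lysine-reactive ATP or ADP-biotin probe. The read-out was protection of each kinase probe-labeling site from labeling, relative to control.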

[3] = target: Serine/threonine-protein kinase 25 (Homo sapiens) (UniProt O00506); test: Inhibition of YSK1 ACT labeling site in human A-375 cells at 5 uM by KiNativ Profiling analysis relative to control; format: cell-based
Sequence of Serine/threonine-protein kinase 25 (Homo sapiens) (O00506 whole entry, looked up): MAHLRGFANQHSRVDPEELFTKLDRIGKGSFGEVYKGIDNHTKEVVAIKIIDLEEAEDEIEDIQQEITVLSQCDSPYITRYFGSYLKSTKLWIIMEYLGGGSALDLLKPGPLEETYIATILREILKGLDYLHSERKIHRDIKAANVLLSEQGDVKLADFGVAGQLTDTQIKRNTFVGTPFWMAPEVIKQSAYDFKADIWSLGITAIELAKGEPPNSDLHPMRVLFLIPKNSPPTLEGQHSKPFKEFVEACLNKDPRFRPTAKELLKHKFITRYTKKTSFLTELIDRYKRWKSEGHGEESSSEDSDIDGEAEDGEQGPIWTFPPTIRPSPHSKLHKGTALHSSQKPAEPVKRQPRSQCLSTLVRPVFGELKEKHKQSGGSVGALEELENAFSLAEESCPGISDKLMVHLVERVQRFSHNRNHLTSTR

[4] = target: T1, Ephrin type-B receptor 4 (Homo sapiens) (UniProt P54760); test: Inhibition of EphB4 ACT labeling site in human A-375 cells at 0.5 uM by KiNativ Profiling analysis relative to control; format: cell-based; outline: as §1
T1 sequence (whole entry): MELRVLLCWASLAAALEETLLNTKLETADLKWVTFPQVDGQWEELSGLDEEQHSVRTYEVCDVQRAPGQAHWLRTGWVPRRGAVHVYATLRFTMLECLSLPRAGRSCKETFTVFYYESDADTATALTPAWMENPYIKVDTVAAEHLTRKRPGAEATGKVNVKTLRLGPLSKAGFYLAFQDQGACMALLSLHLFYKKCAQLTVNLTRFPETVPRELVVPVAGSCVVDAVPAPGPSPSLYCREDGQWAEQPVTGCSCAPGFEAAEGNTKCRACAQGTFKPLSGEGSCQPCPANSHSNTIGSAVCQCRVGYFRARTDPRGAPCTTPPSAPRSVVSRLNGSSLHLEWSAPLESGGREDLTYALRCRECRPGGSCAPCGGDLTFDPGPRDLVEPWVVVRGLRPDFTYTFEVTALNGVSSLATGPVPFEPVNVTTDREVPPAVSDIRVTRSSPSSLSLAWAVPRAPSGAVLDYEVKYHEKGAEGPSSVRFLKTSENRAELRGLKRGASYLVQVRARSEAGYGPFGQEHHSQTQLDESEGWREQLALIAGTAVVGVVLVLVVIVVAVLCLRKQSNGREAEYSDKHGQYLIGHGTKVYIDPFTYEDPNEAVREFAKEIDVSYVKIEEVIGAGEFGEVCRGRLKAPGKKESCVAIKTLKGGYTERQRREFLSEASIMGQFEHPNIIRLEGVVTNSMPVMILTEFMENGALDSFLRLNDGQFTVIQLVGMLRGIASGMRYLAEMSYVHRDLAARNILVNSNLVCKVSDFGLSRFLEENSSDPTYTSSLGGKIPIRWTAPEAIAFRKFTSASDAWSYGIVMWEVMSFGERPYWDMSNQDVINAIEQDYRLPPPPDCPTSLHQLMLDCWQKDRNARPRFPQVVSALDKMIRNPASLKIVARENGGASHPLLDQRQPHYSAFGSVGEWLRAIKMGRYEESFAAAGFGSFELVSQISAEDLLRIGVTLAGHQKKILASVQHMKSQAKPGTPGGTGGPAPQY

[5] = target: Serine/threonine-protein kinase WNK2 (Homo sapiens) (UniProt Q9Y3S1); test: Inhibition of Wnk2 ACT labeling site in human A-375 cells at 5 uM by KiNativ Profiling analysis relative to control; format: cell-based
Sequence of Serine/threonine-protein kinase WNK2 (Homo sapiens) (Q9Y3S1 whole entry): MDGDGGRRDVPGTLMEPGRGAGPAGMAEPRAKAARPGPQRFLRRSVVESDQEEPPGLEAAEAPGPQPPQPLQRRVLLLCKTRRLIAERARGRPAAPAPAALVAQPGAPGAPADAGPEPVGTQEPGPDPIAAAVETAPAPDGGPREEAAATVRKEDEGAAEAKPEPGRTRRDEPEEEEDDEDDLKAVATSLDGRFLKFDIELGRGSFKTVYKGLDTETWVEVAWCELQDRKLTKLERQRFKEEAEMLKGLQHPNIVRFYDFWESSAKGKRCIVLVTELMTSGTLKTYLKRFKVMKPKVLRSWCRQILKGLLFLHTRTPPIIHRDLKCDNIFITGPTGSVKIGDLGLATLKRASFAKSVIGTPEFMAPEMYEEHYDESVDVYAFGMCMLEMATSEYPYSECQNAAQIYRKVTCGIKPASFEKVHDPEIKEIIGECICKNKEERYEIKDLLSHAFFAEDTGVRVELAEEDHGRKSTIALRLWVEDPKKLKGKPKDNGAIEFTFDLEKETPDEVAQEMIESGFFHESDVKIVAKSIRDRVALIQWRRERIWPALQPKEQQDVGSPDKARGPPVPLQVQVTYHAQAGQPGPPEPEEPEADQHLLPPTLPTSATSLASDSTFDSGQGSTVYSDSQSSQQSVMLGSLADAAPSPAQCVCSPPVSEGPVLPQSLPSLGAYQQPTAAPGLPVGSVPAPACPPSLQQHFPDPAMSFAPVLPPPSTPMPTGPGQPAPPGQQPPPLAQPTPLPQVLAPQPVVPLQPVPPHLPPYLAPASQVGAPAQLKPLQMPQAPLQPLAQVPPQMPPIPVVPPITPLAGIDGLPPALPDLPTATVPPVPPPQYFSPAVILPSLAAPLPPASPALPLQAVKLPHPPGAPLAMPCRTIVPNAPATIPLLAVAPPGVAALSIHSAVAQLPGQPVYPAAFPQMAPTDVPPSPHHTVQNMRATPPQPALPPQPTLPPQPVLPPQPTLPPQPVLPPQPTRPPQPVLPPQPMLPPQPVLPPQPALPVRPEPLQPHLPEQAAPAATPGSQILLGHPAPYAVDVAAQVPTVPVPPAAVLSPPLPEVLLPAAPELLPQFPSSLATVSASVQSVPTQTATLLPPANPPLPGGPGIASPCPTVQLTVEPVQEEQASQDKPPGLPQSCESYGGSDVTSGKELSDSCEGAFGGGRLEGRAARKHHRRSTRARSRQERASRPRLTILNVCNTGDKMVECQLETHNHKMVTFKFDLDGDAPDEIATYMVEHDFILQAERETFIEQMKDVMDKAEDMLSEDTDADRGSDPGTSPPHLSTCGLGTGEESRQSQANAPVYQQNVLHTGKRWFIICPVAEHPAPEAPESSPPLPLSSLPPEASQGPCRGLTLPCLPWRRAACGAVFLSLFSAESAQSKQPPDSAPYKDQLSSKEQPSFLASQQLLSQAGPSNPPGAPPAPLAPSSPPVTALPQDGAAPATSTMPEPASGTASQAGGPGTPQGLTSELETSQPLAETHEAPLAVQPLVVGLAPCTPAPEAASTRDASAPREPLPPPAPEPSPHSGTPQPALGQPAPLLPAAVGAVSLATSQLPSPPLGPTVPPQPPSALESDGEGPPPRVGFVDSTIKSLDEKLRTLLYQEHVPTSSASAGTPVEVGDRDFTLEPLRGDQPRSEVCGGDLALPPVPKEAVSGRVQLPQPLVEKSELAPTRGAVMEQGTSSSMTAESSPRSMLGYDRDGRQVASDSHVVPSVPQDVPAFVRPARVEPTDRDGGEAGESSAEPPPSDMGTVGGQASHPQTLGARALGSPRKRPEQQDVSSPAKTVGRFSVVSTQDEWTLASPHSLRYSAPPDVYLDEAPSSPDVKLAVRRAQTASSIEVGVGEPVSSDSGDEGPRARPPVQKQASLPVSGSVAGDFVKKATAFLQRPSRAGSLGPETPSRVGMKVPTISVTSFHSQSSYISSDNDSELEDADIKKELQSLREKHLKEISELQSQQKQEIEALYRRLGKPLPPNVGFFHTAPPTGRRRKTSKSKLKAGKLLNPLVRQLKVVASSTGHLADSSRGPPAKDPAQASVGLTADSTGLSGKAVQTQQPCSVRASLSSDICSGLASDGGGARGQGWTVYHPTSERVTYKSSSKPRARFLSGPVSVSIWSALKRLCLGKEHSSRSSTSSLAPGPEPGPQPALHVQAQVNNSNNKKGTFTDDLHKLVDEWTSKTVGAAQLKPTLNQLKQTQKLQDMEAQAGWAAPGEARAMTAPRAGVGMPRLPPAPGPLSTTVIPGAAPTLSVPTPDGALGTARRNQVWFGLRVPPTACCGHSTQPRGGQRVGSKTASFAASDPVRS

[6] = target: T2, Aurora kinase C (Homo sapiens) (UniProt Q9UQB9); test: Inhibition of AurC ATP Loop labeling site in human A-375 cells at 5 uM by KiNativ Profiling analysis relative to control; format: cell-based
T2 sequence (whole entry): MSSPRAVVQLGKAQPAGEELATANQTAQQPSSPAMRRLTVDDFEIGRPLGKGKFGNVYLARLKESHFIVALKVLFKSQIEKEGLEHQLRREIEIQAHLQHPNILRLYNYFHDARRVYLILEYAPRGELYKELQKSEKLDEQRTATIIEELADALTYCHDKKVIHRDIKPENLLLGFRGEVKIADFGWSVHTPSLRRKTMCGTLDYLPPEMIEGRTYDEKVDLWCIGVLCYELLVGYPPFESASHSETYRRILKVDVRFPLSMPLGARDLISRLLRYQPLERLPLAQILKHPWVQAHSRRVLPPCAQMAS
Outline: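 Live A375 melanoma cells were treated with compound at 5 or 0.5 μM, then lysed. The lysates were labeled with a lysine-reactive ATP or ADP-biotin probe. Kinase protection from probe labeling was measured by KiNativ.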

[7] = target: Protein kinase C alpha type (Homo sapiens) (UniProt P17252); test: Inhibition of PKCa Lys2 labeling site in human A-375 cells at 0.05 uM by KiNativ Profiling analysis relative to control; format: cell-based
[8] = target: Tyrosine-protein kinase Fer (Homo sapiens, UniProt P16591); test: Inhibition of FER Lys1 labeling site harbouring DKTSVAVKTCKEDLPQELK in human A-375 cells at 0.5 uM by KiNativ Profiling analysis relative to control; format: cell-based
[9] = target: Mitogen-activated protein kinase kinase kinase kinase 4 (Homo sapiens, UniProt O95819); test: Inhibition of ZC1/HGK Lys2 labeling site in human A-375 cells at 0.5 uM by KiNativ Profiling analysis relative to control; format: cell-based
Sequence of Mitogen-activated protein kinase kinase kinase kinase 4 (O95819 2-1239 limits assumed): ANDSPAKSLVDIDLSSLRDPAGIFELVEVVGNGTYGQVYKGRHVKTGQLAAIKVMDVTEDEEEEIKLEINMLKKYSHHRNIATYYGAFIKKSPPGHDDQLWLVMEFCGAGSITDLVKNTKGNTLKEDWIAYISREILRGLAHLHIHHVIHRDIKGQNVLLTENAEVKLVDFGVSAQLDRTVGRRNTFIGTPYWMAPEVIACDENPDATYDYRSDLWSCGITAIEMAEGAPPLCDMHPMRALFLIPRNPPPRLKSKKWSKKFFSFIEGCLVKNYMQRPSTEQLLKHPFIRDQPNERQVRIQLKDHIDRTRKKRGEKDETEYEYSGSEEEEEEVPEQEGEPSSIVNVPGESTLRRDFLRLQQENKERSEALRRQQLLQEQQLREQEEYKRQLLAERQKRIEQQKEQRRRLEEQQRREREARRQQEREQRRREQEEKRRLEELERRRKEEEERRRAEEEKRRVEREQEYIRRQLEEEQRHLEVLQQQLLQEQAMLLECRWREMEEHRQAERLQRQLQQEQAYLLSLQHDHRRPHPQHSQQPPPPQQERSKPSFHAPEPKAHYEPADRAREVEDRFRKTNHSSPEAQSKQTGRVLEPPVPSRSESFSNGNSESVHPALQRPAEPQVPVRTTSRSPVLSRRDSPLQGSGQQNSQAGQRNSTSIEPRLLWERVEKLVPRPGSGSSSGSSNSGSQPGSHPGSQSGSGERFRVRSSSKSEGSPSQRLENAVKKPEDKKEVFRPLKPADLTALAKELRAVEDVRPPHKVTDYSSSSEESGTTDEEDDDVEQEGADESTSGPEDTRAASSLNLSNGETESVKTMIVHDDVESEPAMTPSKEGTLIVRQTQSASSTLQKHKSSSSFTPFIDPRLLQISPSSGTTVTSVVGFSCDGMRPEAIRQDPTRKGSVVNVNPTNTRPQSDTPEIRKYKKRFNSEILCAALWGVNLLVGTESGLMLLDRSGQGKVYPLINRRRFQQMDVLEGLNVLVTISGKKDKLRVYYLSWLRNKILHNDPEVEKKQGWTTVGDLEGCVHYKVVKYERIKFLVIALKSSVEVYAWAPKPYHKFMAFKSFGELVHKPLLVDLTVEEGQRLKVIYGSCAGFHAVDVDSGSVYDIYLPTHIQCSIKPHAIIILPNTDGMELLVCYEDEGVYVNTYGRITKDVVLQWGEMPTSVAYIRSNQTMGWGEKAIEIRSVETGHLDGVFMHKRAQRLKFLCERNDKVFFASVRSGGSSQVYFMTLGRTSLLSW

[10] = target: T3, Interleukin-1 receptor-associated kinase 4 (Homo sapiens) (UniProt Q9NWZ3); test: Inhibition of IRAK4 Lys2 labeling site in human A-375 cells at 5 uM by KiNativ Profiling analysis relative to control; format: cell-based
T3 sequence (whole entry): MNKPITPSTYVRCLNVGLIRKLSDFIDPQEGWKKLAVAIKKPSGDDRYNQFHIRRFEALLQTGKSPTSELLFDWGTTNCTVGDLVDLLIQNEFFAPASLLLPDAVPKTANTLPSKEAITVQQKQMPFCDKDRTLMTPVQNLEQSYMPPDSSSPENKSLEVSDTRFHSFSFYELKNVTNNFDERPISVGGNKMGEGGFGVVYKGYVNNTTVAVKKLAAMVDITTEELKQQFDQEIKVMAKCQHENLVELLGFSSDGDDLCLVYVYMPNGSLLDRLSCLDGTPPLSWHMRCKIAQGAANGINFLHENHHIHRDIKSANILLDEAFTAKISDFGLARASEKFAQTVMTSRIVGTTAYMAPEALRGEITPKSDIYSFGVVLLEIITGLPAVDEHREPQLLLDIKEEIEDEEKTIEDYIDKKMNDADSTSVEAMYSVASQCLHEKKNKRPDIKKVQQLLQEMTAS
Outline: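 Live A375 melanoma cells were treated with compound at 5 or 0.5 μM, then lysed. Lysates were labeled with a lysine-reactive ATP or ADP-biotin probe. Read-out was the compound's protection of kinase labeling sites from probe labeling (KiNativ).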

[11] = target: Cyclin-dependent kinase 17 (Homo sapiens) (UniProt Q00537); test: Inhibition of PCTAIRE2 Lys1 labeling site harbouring SKLTENLVALKEIRLEHEEGAPCTAIR in human A-375 cells at 0.5 uM by KiNativ Profiling analysis relative to control; format: cell-based

| Compound | inhibition at 0.5 µM [1] | inhibition [2] | inhibition [3] | inhibition [4] | inhibition [5] | inhibition [6] | inhibition [7] | inhibition [8] | inhibition [9] | inhibition [10] | inhibition [11] |
| --- | --- | --- | --- | --- | --- | --- | --- | --- | --- | --- | --- |
| CNc1cc(Oc2cc(C(=O)Nc3cc(-n4cnc(C)c4)cc(C(F)(F)F)c3)ccc2C)ncn1 | 100% | – | – | – | – | – | – | – | – | – | – |
| CNc1cc(Oc2cc(C(=O)Nc3cc(N4CCN(C)CC4)cc(C(F)(F)F)c3)ccc2C)ncn1 | 100% | – | – | – | – | – | – | – | – | – | – |
| CCN1CCN(Cc2ccc(NC(=O)c3ccc(C)c(Oc4ccnc5[nH]ccc45)c3)cc2C(F)(F)F)CC1 | – | -9.4% | 35.1% | 39.2% | 14.4% | 31.4% | 45.3% | 87% | 70.8% | -0.2% | 6.9% |
| CCN1CCN(Cc2ccc(NC(=O)c3ccc(C)c(/C=C/c4cnc5[nH]ccc5c4OC)c3)cc2C(F)(F)F)CC1 | – | -8.3% | 13.7% | 78.1% | -4.5% | 48.5% | 58% | 30% | 48.1% | 34.1% | 2.4% |
